# Reference: publication PMC4339026 (Biopolymers, 2014)
# “Also recorded” adds a separate entry of the source.
# How the values were obtained:
# Assay type in all cases: biochemical
# meprin β [1] = target: T1, meprin β (Homo sapiens, UniProt Q16820); assay: Meprin β HTS FRET assay, dose response
# T1 sequence (Q16820 62-614 limits assumed): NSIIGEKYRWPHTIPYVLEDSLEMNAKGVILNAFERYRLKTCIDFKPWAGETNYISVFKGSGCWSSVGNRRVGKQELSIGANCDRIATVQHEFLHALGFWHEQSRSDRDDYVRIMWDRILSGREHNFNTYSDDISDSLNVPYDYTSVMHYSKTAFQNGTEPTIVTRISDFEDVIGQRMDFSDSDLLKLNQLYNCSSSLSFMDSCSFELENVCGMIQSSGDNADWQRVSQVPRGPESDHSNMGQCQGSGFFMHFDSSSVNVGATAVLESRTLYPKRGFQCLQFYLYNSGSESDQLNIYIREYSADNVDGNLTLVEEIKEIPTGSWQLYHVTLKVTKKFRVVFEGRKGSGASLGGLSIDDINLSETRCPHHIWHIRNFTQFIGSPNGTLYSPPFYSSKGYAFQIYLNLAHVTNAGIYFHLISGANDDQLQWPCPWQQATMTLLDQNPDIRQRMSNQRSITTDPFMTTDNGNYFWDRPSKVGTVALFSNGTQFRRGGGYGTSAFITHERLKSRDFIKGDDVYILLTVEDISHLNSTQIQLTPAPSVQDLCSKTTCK
# How it was run: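 Trypsin-activated meprin β (trypsin removed on immobilized ovomucoid) in 50 mM Hepes, 0.01% Brij-35, pH 7.5, added as 2x (0.15 nM) solution. Pin-transferred inhibitor was preincubated 30 min at RT. 2x (20 μM) (MCA)-EDEDED-(K-ε-DNP) was then added, run 1 h at RT, and read at ex 324/em 393 nm. A 3-fold dilution series was run in quadruplicate, and % inhibition was fitted with a 4-parameter equation. DMSO final was 0.1% or 1.0%.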
# MMP-2 = target: T2, MMP-2 (Homo sapiens, UniProt P08253); assay: Selectivity testing against zinc metalloproteases: MMP-2; conditions: read-out: IC50 MMP-2; n = 3 Mean ± SD
# T2 sequence (P08253 110-660): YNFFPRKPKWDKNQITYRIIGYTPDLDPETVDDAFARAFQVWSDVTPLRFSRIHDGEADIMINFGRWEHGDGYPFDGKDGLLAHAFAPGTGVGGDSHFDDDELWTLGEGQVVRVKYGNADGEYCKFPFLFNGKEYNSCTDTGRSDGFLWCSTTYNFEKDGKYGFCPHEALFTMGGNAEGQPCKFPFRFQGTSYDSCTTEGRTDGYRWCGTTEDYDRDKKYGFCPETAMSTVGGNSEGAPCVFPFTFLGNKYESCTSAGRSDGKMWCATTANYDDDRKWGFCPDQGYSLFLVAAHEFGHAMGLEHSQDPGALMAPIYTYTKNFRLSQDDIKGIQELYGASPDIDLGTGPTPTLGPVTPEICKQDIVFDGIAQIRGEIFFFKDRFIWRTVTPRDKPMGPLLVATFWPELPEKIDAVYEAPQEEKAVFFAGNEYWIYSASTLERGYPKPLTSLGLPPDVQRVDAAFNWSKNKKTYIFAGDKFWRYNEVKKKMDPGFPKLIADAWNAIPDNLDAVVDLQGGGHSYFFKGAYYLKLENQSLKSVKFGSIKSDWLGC
# MMP-8 = MMP-8 (Homo sapiens, UniProt P22894); assay: Selectivity testing against zinc metalloproteases: MMP-8; conditions: read-out: IC50 MMP-8; n = 3 Mean ± SD
# Chain of MMP-8 (P22894 101-467, species assumed): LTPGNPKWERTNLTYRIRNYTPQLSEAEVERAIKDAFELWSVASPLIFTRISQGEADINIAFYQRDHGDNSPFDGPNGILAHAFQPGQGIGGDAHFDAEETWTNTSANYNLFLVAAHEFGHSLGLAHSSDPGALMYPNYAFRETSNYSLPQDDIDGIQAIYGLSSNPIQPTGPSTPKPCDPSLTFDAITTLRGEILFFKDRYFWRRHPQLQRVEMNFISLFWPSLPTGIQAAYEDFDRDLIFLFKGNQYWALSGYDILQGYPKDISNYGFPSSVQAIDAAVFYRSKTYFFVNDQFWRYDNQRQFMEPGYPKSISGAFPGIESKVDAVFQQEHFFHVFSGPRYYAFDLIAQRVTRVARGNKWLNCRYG
# MMP-9 = MMP-9 (Homo sapiens, UniProt P14780); assay: Selectivity testing against zinc metalloproteases: MMP-9; conditions: read-out: IC50 MMP-9; n = 3 Mean ± SD
# Chain of MMP-9 (P14780 94-707, species assumed): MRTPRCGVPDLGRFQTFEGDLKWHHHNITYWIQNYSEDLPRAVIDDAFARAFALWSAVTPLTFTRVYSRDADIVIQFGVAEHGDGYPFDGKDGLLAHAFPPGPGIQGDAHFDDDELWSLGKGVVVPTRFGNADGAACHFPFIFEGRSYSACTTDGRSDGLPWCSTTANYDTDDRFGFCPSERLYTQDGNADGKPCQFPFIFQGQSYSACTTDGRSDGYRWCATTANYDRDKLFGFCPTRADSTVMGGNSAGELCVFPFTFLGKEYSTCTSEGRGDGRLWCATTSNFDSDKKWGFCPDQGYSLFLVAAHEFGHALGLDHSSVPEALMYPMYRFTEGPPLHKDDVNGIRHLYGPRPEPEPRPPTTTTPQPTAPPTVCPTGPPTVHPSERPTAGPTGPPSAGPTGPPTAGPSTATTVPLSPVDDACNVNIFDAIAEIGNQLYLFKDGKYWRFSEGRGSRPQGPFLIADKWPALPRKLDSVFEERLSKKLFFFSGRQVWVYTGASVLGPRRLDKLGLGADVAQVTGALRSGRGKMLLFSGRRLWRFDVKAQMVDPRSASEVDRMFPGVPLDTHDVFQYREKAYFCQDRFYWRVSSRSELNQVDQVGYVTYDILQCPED
# MMP-13 = MMP-13 (Homo sapiens, UniProt P45452); assay: Selectivity testing against zinc metalloproteases: MMP-13; conditions: read-out: IC50 MMP-13; n = 3 Mean ± SD
# MMP-14 = MMP-14 (Homo sapiens, UniProt P50281); assay: Selectivity testing against zinc metalloproteases: MMP-14; conditions: read-out: IC50 MMP-14; n = 3 Mean ± SD
# ADAM10 = target: T3, ADAM10 (Homo sapiens, UniProt O14672); assay: Selectivity testing against zinc metalloproteases: ADAM10; conditions: read-out: IC50 ADAM10; n = 3 Mean ± SD
# T3 sequence (O14672 214-748): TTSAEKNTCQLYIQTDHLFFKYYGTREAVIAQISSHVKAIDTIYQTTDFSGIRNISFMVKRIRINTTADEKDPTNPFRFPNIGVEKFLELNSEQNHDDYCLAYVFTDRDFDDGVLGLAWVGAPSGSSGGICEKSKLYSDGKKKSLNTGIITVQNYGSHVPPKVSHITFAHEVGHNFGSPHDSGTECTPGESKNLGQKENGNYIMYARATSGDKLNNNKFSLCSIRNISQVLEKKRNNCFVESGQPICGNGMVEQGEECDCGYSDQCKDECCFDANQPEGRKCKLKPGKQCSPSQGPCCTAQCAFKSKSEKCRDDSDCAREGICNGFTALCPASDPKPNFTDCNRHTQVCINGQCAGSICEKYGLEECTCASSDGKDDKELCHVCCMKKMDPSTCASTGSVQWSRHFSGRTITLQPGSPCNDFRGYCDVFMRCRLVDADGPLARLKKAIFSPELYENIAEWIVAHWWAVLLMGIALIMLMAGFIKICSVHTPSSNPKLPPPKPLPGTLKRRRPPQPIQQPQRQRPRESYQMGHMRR
# ADAM17 = ADAM17 (Homo sapiens, UniProt P78536); assay: Selectivity testing against zinc metalloproteases: ADAM17; conditions: read-out: IC50 ADAM17; n = 3 Mean ± SD
# Chain of ADAM17 (P78536 215-824, species assumed): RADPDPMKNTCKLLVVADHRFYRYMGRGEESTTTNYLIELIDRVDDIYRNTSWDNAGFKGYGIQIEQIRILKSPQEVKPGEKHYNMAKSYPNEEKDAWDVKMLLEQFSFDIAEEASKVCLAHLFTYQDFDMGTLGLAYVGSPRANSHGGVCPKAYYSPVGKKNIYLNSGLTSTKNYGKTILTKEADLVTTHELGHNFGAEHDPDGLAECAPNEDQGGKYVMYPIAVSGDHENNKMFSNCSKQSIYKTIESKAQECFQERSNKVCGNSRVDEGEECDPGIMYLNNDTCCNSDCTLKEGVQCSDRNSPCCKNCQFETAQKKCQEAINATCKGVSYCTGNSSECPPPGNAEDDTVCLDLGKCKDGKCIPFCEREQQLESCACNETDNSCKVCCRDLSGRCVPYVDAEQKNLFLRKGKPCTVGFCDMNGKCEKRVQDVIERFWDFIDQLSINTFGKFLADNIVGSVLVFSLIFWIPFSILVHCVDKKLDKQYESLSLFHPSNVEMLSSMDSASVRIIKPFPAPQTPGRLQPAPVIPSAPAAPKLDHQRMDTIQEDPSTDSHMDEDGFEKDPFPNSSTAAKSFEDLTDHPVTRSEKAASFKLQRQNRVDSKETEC
# meprin β [2] = target: T1, meprin β; assay: Meprin β inhibition kinetics / enzyme kinetics
# How it was run: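 Trypsin-activated meprin β at 1 nM was run with (MCA)-EDEDED-(K-ε-DNP) 0.5–25 μM plus varying inhibitor concentrations in 50 mM Hepes, 0.01% Brij-35, pH 7.5, at 25 °C. Fluorescence was read at ex 324/em 393 nm. Rates came from the linear portion of the progress curves. Ki and Ki′ came from nonlinear regression with a mixed-inhibition model. Mechanism came from the alpha parameter and was checked with Lineweaver-Burk plots.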
# meprin β [3] = target: T1, meprin β; assay: Meprin β LOPAC pilot screen; conditions: 18 μM
compound,measurement,setting,value
"O=C(Nc1cc(C(=O)Nc2ccc(S(=O)(=O)O)cc2S(=O)(=O)O)cc(C(=O)Nc2ccc(S(=O)(=O)O)cc2S(=O)(=O)O)c1)Nc1cc(C(=O)Nc2ccc(S(=O)(=O)O)cc2S(=O)(=O)O)cc(C(=O)Nc2ccc(S(=O)(=O)O)cc2S(=O)(=O)O)c1 [NF449, 4,4′,4″,4‴-[Carbonyl-bis[imino-5,1,3-benzenetriylbis-(carbonyl-imino)]]tetrakis(benzene-1,3-disulfonic acid)]",meprin β dose response behaviour,"meprin β [1]; dose response experiment, data not shown",did not exhibit the same effect
same,potency differential meprin β versus meprin α,meprin β [1]; ratio of IC50 values,> 1000 fold
same,selectivity ratio meprin β versus MMP-8,meprin β [1]; ratio of IC50 values,approximately 12 fold
same,IC50,"meprin β [1]; read-out: IC50 Meprin β, selectivity testing, n = 3 Mean ± SD",0.07 ± 0.005 µM
same,IC50,MMP-2,6 ± 0.5 µM
same,IC50,MMP-8,1 ± 0.1 µM
same,IC50,MMP-9,8.6 ± 0.7 µM
same,IC50,MMP-13,40 ± 3 µM
same,IC50,MMP-14,18 ± 1.5 µM
same,IC50,ADAM10,1.2 ± 0.1 µM
same,IC50,ADAM17,4.6 ± 0.3 µM
same,"Ki lower than IC50, fold",meprin β [2]; meprin β Ki versus HTS IC50,3 fold
same,α = Ki/Ki′,"meprin β [2]; mixed-model inhibition, non-linear regression",3.6 ± 4.3
same,mechanism of inhibition of meprin β,meprin β [2]; non-linear regression and Lineweaver-Burke plots,mixed competitive/non-competitive inhibition modality; also recorded: competitive mechanism with elements of non-competitive inhibition
same,Ki,"meprin β [2]; read-out: Ki meprin β, substrate (MCA)-EDEDED-(K-ε-DNP), mixed inhibition model",0.022 ± 0.0096 µM
same,% inhibition meprin β in pilot screen,meprin β [3],negative inhibition values
same,meprin β LOPAC pilot screen outcome,meprin β [3]; hit cutoff 25% inhibition,selective hits
